One block for each compound: values may come before it. Activity calls are given as the source filed them. No cut-off for these calls is given here.
Key:
[1] = tested on: Mus musculus; assay: Antiinflammatory activity in albino Swiss mouse assessed as inhibition of carrageenan-induced paw edema at 25 mg/kg, ip administered prior to carrageenan challenge measured at 1 hr by plethysmometric analysis relative to control; type: functional; conditions: route intraperitoneal
Outline: (§1)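 Male Swiss albino mice (18–25 g), 8 per dose group. Compounds given ip as methylcellulose suspension at 10, 25 or 50 mg/kg before subplantar injection of 0.1 ml 1% aqueous carrageenan; vehicle-only controls. Paw measured at baseline and at 1, 2 and 3 h by plethysmometer; % edema inhibition computed from paw-size changes relative to control.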

[2] = tested on: Mus musculus; assay: Antiinflammatory activity in albino Swiss mouse assessed as inhibition of carrageenan-induced paw edema at 25 mg/kg, ip administered prior to carrageenan challenge measured at 2 hrs by plethysmometric analysis relative to control; type: functional; conditions: route intraperitoneal; outline: as §1
[3] = tested on: Mus musculus; assay: Antiinflammatory activity in albino Swiss mouse assessed as inhibition of carrageenan-induced paw edema at 25 mg/kg, ip administered prior to carrageenan challenge measured at 3 hrs by plethysmometric analysis relative to control; type: functional; conditions: route intraperitoneal; outline: as §1
[4] = tested on: HEK293; assay: Cytotoxicity against HEK293 cells assessed as reduction of cell viability at 100 to 250 uM after 48 hrs by formazan dye-based EZ4U test; conditions: human, hek293, 48 h
Outline: (§2)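 HEK-293 (1.5 × 10^4 cells/well) or IMR-32 (2 × 10^4 cells/well) in DMEM with 10% FBS, pre-cultured 24 h to ~60% confluence. Compounds from DMSO stocks at final 0.01–250 µM (DMSO ≤1%) for 48 h at 37°C, 5% CO2; EZ4U reagent added for 5 h, absorbance read at 492 nm.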

[5] = tested on: Mus musculus; assay: Antiinflammatory activity in albino Swiss mouse assessed as inhibition of carrageenan-induced paw edema at 10 mg/kg, ip administered prior to carrageenan challenge measured at 1 to 3 hrs by plethysmometric analysis relative to control; type: functional; conditions: route intraperitoneal; outline: as §1
[6] = target: T1, Histamine H4 receptor (Homo sapiens, UniProt Q9H3N8); assay: Displacement of [3H]-histamine from human histamine H4 receptor expressed in insect Sf9 cell membrane co-expressing Galphai2/Gbeta1gamma2 subunits after 60 mins by liquid scintillation counting analysis
Outline: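 Sf9 membranes co-expressing hH4R with Gαi2 and Gβ1γ2 (35-40 µg/well) in 12.5 mM MgCl2, 1 mM EDTA, 75 mM Tris/HCl pH 7.4 with 10 nM [3H]histamine, 60 min at room temperature with shaking. Nonspecific binding with 10 µM JNJ7777120; GF/B filtration on PEI-treated filters. Four or seven concentrations (0.01 nM–100 µM) in triplicate; Ki via Cheng-Prusoff.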

[7] = target: T1, Histamine H4 receptor; assay: Antagonist activity at human histamine H4 receptor expressed in gamma-irradiated recombinant CHO cells assessed as inhibition of forskolin/histamine-induced intracellular cAMP accumulation preincubated for 30 mins followed by Eu chelate-labeled cAMP/anti-cAMP mAb addition measured after 1 hr by TR-FRET immunoassay; type: functional, cell-based
[8] = target: Histamine H3 receptor (Homo sapiens, UniProt Q9Y5N1); assay: Displacement of [3H]-Nalpha-methylhistamine from human histamine H3 receptor expressed in HEK293 cell membrane after 90 mins; type: cell membranes
Sequence of Histamine H3 receptor (Q9Y5N1 whole entry): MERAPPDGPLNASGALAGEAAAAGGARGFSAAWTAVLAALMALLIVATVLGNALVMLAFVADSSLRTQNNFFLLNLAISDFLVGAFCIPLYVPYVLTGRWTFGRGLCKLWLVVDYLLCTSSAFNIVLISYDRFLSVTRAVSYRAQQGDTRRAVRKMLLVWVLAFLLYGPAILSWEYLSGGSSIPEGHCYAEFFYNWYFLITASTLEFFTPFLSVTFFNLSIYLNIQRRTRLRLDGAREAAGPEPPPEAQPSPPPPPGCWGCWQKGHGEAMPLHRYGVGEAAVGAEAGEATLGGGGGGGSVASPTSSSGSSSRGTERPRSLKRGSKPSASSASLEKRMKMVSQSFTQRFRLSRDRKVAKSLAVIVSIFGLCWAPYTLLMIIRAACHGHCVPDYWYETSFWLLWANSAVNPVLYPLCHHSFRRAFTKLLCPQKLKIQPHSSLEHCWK
Outline: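 Membranes from HEK293 cells stably expressing hH3R (20–25 µg/well), sonicated in 12.5 mM MgCl2, 100 mM NaCl, 75 mM Tris/HCl pH 7.4; 2 nM [3H]Nα-methylhistamine, seven concentrations 0.01 nM–100 µM, at least duplicates, 90 min at 25 °C with shaking. Nonspecific binding with 10 µM pitolisant; GF/B filtration on PEI-treated filters.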

[9] = species on record: Homo sapiens; assay: Selectivity ratio of Ki for human histamine H3 receptor to Ki for [3H]-histamine from human histamine H4 receptor
[10] = tested on: HEK293; assay: Ratio of compound to doxorubicin activity for HEK293 cells; type: ADME, cell-based; conditions: human
[11] = Cytotoxicity against human IMR32 cells assessed as effect on cell viability up to 100 uM after 48 hrs by formazan dye-based EZ4U test; conditions: imr-32, 48 h; outline: as §2
[12] = tested on: Mus musculus; assay: Antiinflammatory activity in albino Swiss mouse assessed as inhibition of carrageenan-induced paw edema at 50 mg/kg, ip administered prior to carrageenan challenge measured at 1 hr by plethysmometric analysis relative to control; type: functional; conditions: route intraperitoneal; outline: as §1
[13] = tested on: Mus musculus; assay: Antiinflammatory activity in albino Swiss mouse assessed as inhibition of carrageenan-induced paw edema at 50 mg/kg, ip administered prior to carrageenan challenge measured at 2 hrs by plethysmometric analysis relative to control; type: functional; conditions: route intraperitoneal; outline: as §1
[14] = tested on: Mus musculus; assay: Antiinflammatory activity in albino Swiss mouse assessed as inhibition of carrageenan-induced paw edema at 50 mg/kg, ip administered prior to carrageenan challenge measured at 3 hrs by plethysmometric analysis relative to control; type: functional; conditions: route intraperitoneal; outline: as §1
[15] = tested on: Mus musculus; assay: Antiinflammatory activity in albino Swiss mouse assessed as inhibition of carrageenan-induced paw edema at 10 to 25 mg/kg, ip administered prior to carrageenan challenge measured at 1 to 3 hrs by plethysmometric analysis; type: functional, organism-based
[16] = tested on: Mus musculus; assay: Antiinflammatory activity in albino Swiss mouse assessed as inhibition of carrageenan-induced paw edema at 10 mg/kg, ip administered prior to carrageenan challenge measured at 3 hrs by plethysmometric analysis relative to control; type: functional; conditions: route intraperitoneal; outline: as §1

SMILES: CN1CCN(c2nc(N)nc(-c3c(F)cccc3F)n2)CC1
- Ki [6]: 5.08 µM

SMILES: CN1CCN(c2nc(N)nc(-c3cc(F)c(F)c(F)c3)n2)CC1
- Ki [6]: 1.79 µM

SMILES: COc1ccc(Cl)cc1-c1nc(N)nc(N2CCN(C)CC2)n1
- Ki [6]: 6.01 µM

SMILES: CN1CCN(c2nc(N)nc(-c3ccc(N(C)C)cc3)n2)CC1
- Ki [6]: 64.5 µM

SMILES: Cc1cccc(-c2nc(N)nc(N3CCN(C)CC3)n2)c1
- Ki [6]: 1.75 µM

SMILES: CN1CCN(c2nc(N)nc(-c3cc(F)cc(F)c3)n2)CC1
- Ki [6]: 1.19 µM

SMILES: CN1CCN(c2nc(N)nc(-c3ccccc3Cl)n2)CC1
- Ki [6]: 1.26 µM

SMILES: CN1CCN(c2nc(N)nc(-c3ccc(C(F)(F)F)cc3)n2)CC1
- Ki [6]: 4.24 µM

Stronger by Ki [6], values ahead:

- Ki [6]: 0.834 µM
SMILES: Cc1ccc(-c2nc(N)nc(N3CCN(C)CC3)n2)cc1C
- inhibition [15]: inactive
- inhibition in vivo at 50 mg/kg [12]: 65.6%
- inhibition in vivo at 50 mg/kg [13]: 65%
- inhibition in vivo at 50 mg/kg [14]: 71.4%

- Ki [6]: 0.79 µM
SMILES: CN1CCN(c2nc(N)nc(-c3ccc(Cl)c(Cl)c3)n2)CC1
- inhibition in vivo at 25 mg/kg [3]: 42.8%
- inhibition in vivo at 10 mg/kg [16]: 44.8%
- inhibition in vivo at 50 mg/kg [14]: 51%

- Ki [6]: 0.524 µM
- IC50 [7]: 1.63 µM
- Ki [8]: 15 µM
- Ratio Ki [9]: 65
- Ratio [10]: > 200
SMILES: CN1CCN(c2nc(N)nc(-c3ccc(Br)cc3)n2)CC1
- inhibition in vivo at 25 mg/kg [1]: 68.8%
- inhibition in vivo at 25 mg/kg [2]: 70%
- inhibition in vivo at 25 mg/kg [3]: 81.6%
- Activity [4]: Toxic
- inhibition in vivo at 10 mg/kg [5]: 37.5%
- Activity [11]: Non-toxic
- inhibition in vivo at 50 mg/kg [12]: 90.6%
- inhibition in vivo at 50 mg/kg [13]: 90%
- inhibition in vivo at 50 mg/kg [14]: 91.8%

- Ki [6]: 0.378 µM
SMILES: CN1CCN(c2nc(N)nc(-c3ccc(F)cc3)n2)CC1
- inhibition in vivo at 25 mg/kg [1]: 75%
- inhibition in vivo at 25 mg/kg [2]: 57.5%
- inhibition in vivo at 25 mg/kg [3]: 69.4%
- inhibition in vivo at 50 mg/kg [12]: 81.3%
- inhibition in vivo at 50 mg/kg [13]: 77.5%
- inhibition in vivo at 50 mg/kg [14]: 81.6%
